Test results reported in ChEMBL document CHEMBL1123791, “3'-substituted 2',3'-dideoxynucleoside analogues as potential anti-HIV (HTLV-III/LAV) agents” (J Med Chem, 1987).

Legend:
MT4 [1] = assay: Toxicity was determined by evaluation of cluster morphology and reclustering properties in mock infected MT-4 cells at 5 uM concentration; Range is 10-40; type: cell-based; conditions: human, mt4, 5 µM
ATH-8 cell line [2] = assay: Protection of ATH8 cells against the cytopathic effect of HIV.; type: functional; conditions: Homo sapiens, read-out: ED50 (the source's name)
MT4 [3] = assay: Toxicity was determined by evaluation of cluster morphology and reclustering properties in mock infected MT-4 cells at 0.2 uM concentration; type: cell-based; conditions: human, mt4, 0.2 µM
MT4 [4] = assay: Protection was determined by evaluation of cluster morphology and reclustering properties in […] MT-4 cells at 0.2 uM concentration; type: functional, Homo sapiens
MT4 [5] = assay: Protection was determined by evaluation of cluster morphology and reclustering properties in […] MT-4 cells at 5 uM concentration.; type: functional, Homo sapiens
Method in brief: (§1)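 MT4 cells infected with HIV (300 CCID50/well) were seeded at 2.5×10^5 cells/mL with compound at 125, 5, 0.2, 0.008 or 0.00032 µM and kept 5 days at 37 °C. Clusters were scored microscopically, dispersed by pipetting, and reclustering assessed after 4 h at 37 °C. Scoring: +++ >90% protection.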

MT4 [6] = assay: Toxicity was determined by evaluation of cluster morphology and reclustering properties in mock infected MT-4 cells at 125 uM concentration; type: cell-based; conditions: human, mt4, 125 µM
ATH-8 cell line [7] = assay: Required dose to reduce viability of normal uninfected ATH8 cells.; type: functional; conditions: Homo sapiens, read-out: ID50 (the source's name)
MT4 [8] = assay: Protection was determined by evaluation of cluster morphology and reclustering properties in […] at 0.008 uM concentration.; type: functional, Homo sapiens
MT4 [9] = assay: Protection was determined by evaluation of cluster morphology and reclustering properties in […] at 5 uM concentration; Range is 40-60; type: functional, Homo sapiens
MT4 [10] = assay: Toxicity was determined by evaluation of cluster morphology and reclustering properties in mock infected MT-4 cells at 5 uM concentration; type: cell-based; conditions: human, mt4, 5 µM
Method in brief: (§2)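 Mock-infected MT4 cells were seeded at 2.5×10^5 cells/mL with compound at 125–0.00032 µM and cultured 5 days at 37 °C. Cluster morphology was scored microscopically, then cells were dispersed by pipetting and reclustering read after 4 h. Scoring: ++ >90%, + 10–40%, − <10% toxicity.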

MT4 [11] = assay: Protection was determined by evaluation of cluster morphology and reclustering properties in mock infected MT-4 cells at 125 uM concentration; type: functional, Homo sapiens; conditions: in the assay text read “HIV infected” for “mock infected”; method in brief: as §1
[12] = Therapeutic index (Ratio = ID50/ED50).
MT4 [13] = assay: Toxicity was determined by evaluation of cluster morphology and reclustering properties in mock infected MT-4 cells at 0.008 uM concentration; type: cell-based; conditions: human, mt4, 0.008 µM; method in brief: as §2
MT4 [14] = assay: Protection was determined by evaluation of cluster morphology and reclustering properties in […] at 0.008 uM concentration; Range is 40-60; type: functional, Homo sapiens; method in brief: as §1
MT4 [15] = assay: Toxicity was determined by evaluation of cluster morphology and reclustering properties in mock infected MT-4 cells at 0.00032 uM concentration; type: cell-based; conditions: human, mt4, 0.00032 µM; method in brief: as §2
MT4 [16] = assay: Protection was determined by evaluation of cluster morphology and reclustering properties in […] MT-4 cells at 0.00032 uM concentration; Range is 10-40; type: functional, Homo sapiens; method in brief: as §1
MT4 [17] = assay: Toxicity was determined by evaluation of cluster morphology and reclustering properties in mock infected MT-4 cells at 125 uM concentration; Range is 10-40; type: cell-based; conditions: human, mt4, 125 µM; method in brief: as §2
MT4 [18] = assay: Protection was determined by evaluation of cluster morphology and reclustering properties in […] MT-4 cells at 125 uM concentration; Range is 40-60; type: functional, Homo sapiens
MT4 [19] = assay: Protection was determined by evaluation of cluster morphology and reclustering properties in […] MT-4 cells at 0.2 uM concentration; Range is 10-40; type: functional, Homo sapiens; method in brief: as §1
MT4 [20] = assay: Protection was determined by evaluation of cluster morphology and reclustering properties in […] MT-4 cells at 0.2 uM concentration; Range is 40-60; type: functional, Homo sapiens; method in brief: as §1
MT4 [21] = assay: Protection was determined by evaluation of cluster morphology and reclustering properties in […] MT-4 cells at 0.00032 uM concentration; type: functional, Homo sapiens; method in brief: as §1
MT4 [22] = assay: Toxicity was determined by evaluation of cluster morphology and reclustering properties in mock infected MT-4 cells at 0.2 uM concentration; Range is 10-40; type: cell-based; conditions: human, mt4, 0.2 µM; method in brief: as §2
MT4 [23] = assay: Toxicity was determined by evaluation of cluster morphology and reclustering properties in mock infected MT-4 cells at 0.008 uM concentration; Range is 10-40; type: cell-based; conditions: human, mt4, 0.008 µM; method in brief: as §2
MT4 [24] = assay: Protection was determined by evaluation of cluster morphology and reclustering properties in […] MT-4 cells at 0.008 uM concentration; Range is 10-40; type: functional, Homo sapiens; method in brief: as §1
MT4 [25] = assay: Protection was determined by evaluation of cluster morphology and reclustering properties in […] MT-4 cells at 5 uM concentration; Range is 10-40; type: functional, Homo sapiens; method in brief: as §1

EC50 (ATH-8 cell line [2]) [µM] | Compound | Toxicity (MT4 [3]) [%] | Protection (MT4 [4]) [%] | Protection (MT4 [5]) [%] | Toxicity (MT4 [6]) [%] | IC50 (ATH-8 cell line [7]) [µM] | Protection (MT4 [8]) [%] | Toxicity (MT4 [10]) [%] | selectivity ratio [12] | further results
> 100 | Nc1ccn([C@H]2C[C@H](O)[C@@H](CO)O2)c(=O)n1 [DOXECITINE] | < 10 | <10 | <10 | > 90 | > 100 | <10 | – | – | Toxicity (MT4 [1]): 10%
2.7 | Nc1ncnc2c1ncn2[C@H]1CC[C@@H](CO)O1 | < 10 | <10 | – | < 10 | > 500 | – | < 10 | > 148 | Protection (MT4 [9]): 40%; Protection (MT4 [11]): >90%
2.4 | Cc1cn([C@H]2C[C@H](N=[N+]=[N-])[C@@H](CO)O2)c(=O)[nH]c1=O (stereo in doubt; 1a) [ZIDOVUDINE] | – | >90 | – | – | 45 | – | – | 19 | Toxicity (MT4 [13]): < 10%; Protection (MT4 [14]): 40%; Toxicity (MT4 [15]): < 10%; Protection (MT4 [16]): 10%; Toxicity (MT4 [10]; 5 µM): > 90%; Toxicity (MT4 [6]; 125 µM): > 90%
260 | NCC1C=CC(n2ccc(N)nc2=O)O1 (stereo not given) | < 10 | <10 | <10 | – | > 500 | – | < 10 | > 1.9 | Toxicity (MT4 [17]): 10%; Protection (MT4 [18]): 40%
> 100 | Cc1cn([C@H]2C[C@H](N=[N+]=[N-])[C@@H](CO)O2)c(=O)nc1N | < 10 | – | – | – | > 100 | – | < 10 | – | Toxicity (MT4 [17]): 10%; Protection (MT4 [9]): 40%; Protection (MT4 [19]): 10%; Protection (MT4 [11]): >90%
8 | Nc1ccn(C2CC(F)C(CO)O2)c(=O)n1 (stereo not given) | – | – | – | > 90 | > 250 | <10 | > 90 | > 31 | Protection (MT4 [20]): 40%; Toxicity (MT4 [13]): < 10%; Toxicity (MT4 [15]): < 10%; Protection (MT4 [21]): <10%; Toxicity (MT4 [22]): 10%
100 | Cc1cn([C@H]2CC[C@@H](CO)O2)c(=O)[nH]c1=O | < 10 | – | >90 | < 10 | > 2000 | <10 | < 10 | > 20 | Protection (MT4 [19]): 10%
1.4 | Cc1cn([C@H]2C[C@H](F)[C@@H](CO)O2)c(=O)[nH]c1=O [ALOVUDINE] | > 90 | – | – | > 90 | 15 | – | > 90 | 10 | Toxicity (MT4 [23]): 10%; Toxicity (MT4 [15]): < 10%; Protection (MT4 [24]): 10%; Protection (MT4 [16]): 10%
> 100 | CO[C@H]1C[C@H](n2cc(C)c(=O)[nH]c2=O)O[C@@H]1CO | < 10 | <10 | – | > 90 | 88 | <10 | – | < 0.9 | Toxicity (MT4 [1]): 10%; Protection (MT4 [25]): 10%
4.1 | Cc1cn([C@H]2C=C[C@@H](CO)O2)c(=O)[nH]c1=O [STAVUDINE] | – | >90 | – | > 90 | 110 | – | > 90 | 27 | Protection (MT4 [24]): 10%; Protection (MT4 [21]): <10%; Toxicity (MT4 [22]): 10%

Compound | EC50 (ATH-8 cell line [2]) [µM] | Toxicity (MT4 [3]) [%] | Protection (MT4 [4]) [%] | Protection (MT4 [5]) [%] | Toxicity (MT4 [6]) [%] | IC50 (ATH-8 cell line [7]) [µM] | Protection (MT4 [8]) [%] | Toxicity (MT4 [10]) [%] | selectivity ratio [12] | further results
Cc1cn([C@H]2C[C@H](O)[C@@H](CO)O2)c(=O)[nH]c1=O [DOXRIBTIMINE] | > 100 | < 10 | <10 | <10 | < 10 | > 100 | – | < 10 | – | Protection (MT4 [18]): 40%
